As a reminder, the IC50 is the concentration that gives 50% inhibition.

The assay in a line: Inhibitory concentration against rat Calcium-activated potassium channel (IKca). Put shortly:
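IC50 taken as the mean of at least two separate experiments, each run in triplicate.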

For `CNC1=C(C(=O)OC)C(c2ccc(C(F)(F)F)cc2)C(C(=O)OC)=C(C)C1` (stereo not given), the IC50 came to 200 nM.

In the case of `CNC1=C(C(=O)OC)C(c2ccc([N+](=O)[O-])cc2)C(C(=O)OC)=C(C)C1` (stereo not given), the concentration for half-maximal inhibition (IC50) turned out to be 20 nM.

For the molecule `CCO/C(O)=C1/C(=O)CC2=C(C(=O)OC2)C1c1ccccc1Cl` (stereo not given), the IC50 worked out at 200 nM.

Consider `COC(=O)C1=C(C)CC(C)=C(C(=O)OC)C1c1cccnc1`, for which the IC50 was above 1000 nM.

As for `CNC1=C(C(=O)OC)C(c2cccc([N+](=O)[O-])c2)C(C(=O)OC)=C(C)C1` (stereo not given), the IC50 turned out to be 25 nM.

Take `COC(=O)C1=C(C)CC2=C(C(=O)OC2)C1c1ccc(Cl)c(C(F)(F)F)c1` (stereo not given): the IC50 turned out to be 8 nM.

For `COC(=O)C1=C(C)CC(C)=C(C(=O)OC)C1C1CCCCC1`, the IC50 was above 1000 nM.

Consider `CNC1=C(C(=O)OC)C(c2cccc([N+](=O)[O-])c2)C2=C(COC2=O)C1` (stereo not given), for which the IC50 was determined as 200 nM.

Turning to `CNC1=C(C(=O)OC)C(c2cccc(Cl)c2Cl)C2=C(COC2=O)C1` (stereo not given), the IC50 amounted to 400 nM.

As to `COC(=O)C1=C(C)CC(C)=C(C(=O)OC(C)(C)C)C1c1ccc(Cl)c(C(F)(F)F)c1` (stereo not given), the IC50 was above 1000 nM.

With `COC(=O)C1=C(C)CC(C)=C(C(=O)OC)C1c1cc(Cl)cc(Cl)c1`, the IC50 was determined as 100 nM.

For the molecule `COC(=O)C1=C(C)CC(C)=C(C(=O)OC)C1c1ccc(Cl)c(C(F)(F)F)c1`, the IC50 came to 1.5 nM.

Consider `COC(=O)C1=C(C)CC(C)=C(C(=O)O)C1c1ccc(Cl)c(C(F)(F)F)c1` (stereo not given), for which the IC50 is above 1000 nM.

With `COC(=O)C1=C(C)CC(C)=C(C(N)=O)C1c1ccc(Cl)c(C(F)(F)F)c1` (stereo not given), the IC50 came out at 30 nM.

Consider `CCO/C(O)=C1/C(=O)CC2=C(C(=O)OC2)C1c1ccc(Cl)c(C(F)(F)F)c1` (stereo not given), for which the IC50 was found to be 40 nM.

For the origin of these results see ChEMBL document CHEMBL1144251, “IKCa-channel blockers. Part 2: discovery of cyclohexadienes” (Bioorg Med Chem Lett, 2005).
